Test results taken from ChEMBL document CHEMBL1130245, “Syntheses and photodynamic activities of novel trisulfonated zinc phthalocyanine derivatives” (1997).

Legend:
Mus musculus [1] = species: Mus musculus; experiment: (§1) Light dose to inactivate 90% of mouse mammary tumor cells (EMT-6) incubated with 1 uM dye for a period of 24 hour.; format: functional; conditions: tested as the Zn salt or complex
Procedure, shortened: (§2)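 EMT-6 mouse mammary tumor cells, 15 × 10^3 per well, were grown overnight in Waymouth's with 15% FBS and incubated at 37 °C with dye at 1 µM in Waymouth's 1% FBS (1 h for line 1, 24 h for line 2). Cells were rinsed and exposed to 660-700 nm red light at 10 mW cm-2 (1.5-30 J cm-2). MTT read at 595 nm next day; LD90 extrapolated from survival curves; 8 replicates per light dose, ≥3 experiments.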

Mus musculus [2] = experiment: Light […] edema caused with EMT-6 tumor at drug dose 5 umol kg e-1, at light dose 400 J cme-2, and at time period of 24 hr; + = Light edema; format: functional, organism-based; conditions: tested as the Zn salt or complex
Procedure, shortened: (§3)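 Male BALB/c mice (18-22 g), depilated; 2 × 10^5 EMT-6 cells implanted intradermally on each hind thigh; used 6-8 days later (tumors 3-5 mm diameter, 2-3 mm thick). Dye in PBS given iv (2-20 µmol kg-1); 24 or 48 h later one tumor illuminated with 650-700 nm xenon-lamp light, the other left as control. Edema scored 24 h post-PDT.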

Mus musculus [3] = species: Mus musculus; experiment: (§4) Light dose to inactivate 90% of mouse mammary tumor cells (EMT-6) incubated with 1 uM dye for a period of 1 hour.; format: functional; conditions: tested as the Zn salt or complex; procedure, shortened: as §2
Mus musculus [4] = species: Mus musculus; experiment: Percent necrosis with EMT-6 Tumor in BALB/c mice at drug dose 5 umol kg e-1, at light dose 400 J cme-2, and at time period of 24 hr.; format: functional; procedure, shortened: as §3
Mus musculus [5] = species: Mus musculus; experiment: Percent regression with EMT-6 Tumor in BALB/c mice at drug dose 5 umol kg e-1, at light dose 400 J cme-2, and at time period of 24 hr.
[6] = as §1; format: functional; procedure, shortened: as §2
[7] = as §4; format: functional; procedure, shortened: as §2
Mus musculus [8] = experiment: Medium edema caused with EMT-6 tumor at drug dose 5 umol kg e-1, at light dose 400 J cme-2, and at time period of 24 hr; ++ = Medium edema; format: functional, organism-based; conditions: tested as the Zn salt or complex; procedure, shortened: as §3
Mus musculus [9] = species: Mus musculus; experiment: Percent regression with EMT-6 Tumor in BALB/c mice at drug dose 2 umol kg e-1, at light dose 400 J cme-2, and at time period of 24 hr.; format: functional; procedure, shortened: as §3
Mus musculus [10] = species: Mus musculus; experiment: Percent necrosis with EMT-6 Tumor in BALB/c mice at drug dose 5 umol kg e-1, at light dose 400 J cme-2, and at time period of 48 hr.; format: functional; procedure, shortened: as §3
Mus musculus [11] = species: Mus musculus; experiment: Percent necrosis with EMT-6 Tumor in BALB/c mice at drug dose 2 umol kg e-1, at light dose 400 J cme-2, and at time period of 24 hr.; format: functional; procedure, shortened: as §3
Mus musculus [12] = species: Mus musculus; experiment: Percent regression with EMT-6 Tumor in BALB/c mice at drug dose 5 umol kg e-1, at light dose 400 J cme-2, and at time period of 48 hr.; format: functional; procedure, shortened: as §3
Mus musculus [13] = experiment: Medium edema caused with EMT-6 tumor at drug dose 2 umol kg e-1, at light dose 400 J cme-2, and at time period of 24 hr.; ++ = Medium edema; format: functional, organism-based; conditions: tested as the Zn salt or complex; procedure, shortened: as §3
Mus musculus [14] = experiment: Medium edema caused with EMT-6 tumor at drug dose 5 umol kg e-1, at light dose 400 J cme-2, and at time period of 48 hr.; ++ = Medium edema; format: functional, organism-based; conditions: tested as the Zn salt or complex; procedure, shortened: as §3
Mus musculus [15] = species: Mus musculus; experiment: Percent necrosis with EMT-6 Tumor in BALB/c mice at drug dose 5 uMol kg e-1, at light dose 400 J cme-2, and at time period of 24 hr.; format: functional; procedure, shortened: as §3
Mus musculus [16] = species: Mus musculus; experiment: Percent necrosis with EMT-6 Tumor in BALB/c mice at drug dose 5 umol kg e-1, at light dose 300 J cme-2, and at time period of 24 hr.; format: functional; procedure, shortened: as §3
Mus musculus [17] = species: Mus musculus; experiment: Percent regression with EMT-6 Tumor in BALB/c mice at drug dose 5 umol kg e-1, at light dose 300 J cme-2, and at time period of 24 hr.; format: functional; procedure, shortened: as §3
Mus musculus [18] = experiment: Medium edema caused with EMT-6 tumor at drug dose 5 umol kg e-1, at light dose 400 J cme-2, and at time period of 48 hr; ++ = Medium edema; format: functional, organism-based; conditions: tested as the Zn salt or complex; procedure, shortened: as §3
Mus musculus [19] = species: Mus musculus; experiment: Percent regression with EMT-6 Tumor in BALB/c mice at drug dose 5 umol kg e-1, at light dose 400 J cme-2, and at time period of 24 hr.; format: functional; procedure, shortened: as §3
Mus musculus [20] = experiment: Medium edema caused with EMT-6 tumor at drug dose 2 umol kg e-1, at light dose 400 J cme-2, and at time period of 24 hr; ++ = Medium edema; format: functional, organism-based; conditions: tested as the Zn salt or complex; procedure, shortened: as §3
Mus musculus [21] = experiment: Medium edema caused with EMT-6 tumor at drug dose 2 umol kg e-1, at light dose 400 J cme-2, and at time period of 24 hr.; format: functional, organism-based; conditions: tested as the Zn salt or complex; procedure, shortened: as §3
Mus musculus [22] = experiment: Medium edema caused with EMT-6 tumor at drug dose 5 umol kg e-1, at light dose 300 J cme-2, and at time period of 24 hr.; ++ = Medium edema; format: functional, organism-based; conditions: tested as the Zn salt or complex; procedure, shortened: as §3
[23] = tested as the Zn salt or complex

O=S(=O)(O)c1ccc2c(c1)-c1nc-2nc2[nH]c(nc3nc(nc4[nH]c(n1)c1ccc(S(=O)(=O)O)cc41)-c1nc(-c4ccccc4)c(-c4ccccc4)nc1-3)c1ccc(S(=O)(=O)O)cc21
LD90 (Mus musculus [1]): 19.5 J cm··-2
Edema (Mus musculus [2]): Light edema
LD90 (Mus musculus [3]): > 30 J cm··-2
Necrosis response (Mus musculus [4]; [23]): 25%
Regression response (Mus musculus [5]; [23]): 0%

O=S(=O)(O)c1ccc2c(c1)-c1nc-2nc2[n-]c(nc3nc(nc4[n-]c(n1)c1ccc(S(=O)(=O)O)cc41)-c1ccccc1-3)c1ccc(S(=O)(=O)O)cc21.[Zn+2]
LD90 [6]: 5 J cm**-2
LD90 [7]: 29 J cm**-2
Necrosis response (Mus musculus [4]): 12%
Edema (Mus musculus [8]): Medium edema
Regression response (Mus musculus [5]): 0%

O=S(=O)(O)c1ccc2c(c1)-c1nc-2nc2[n-]c(nc3nc(nc4[n-]c(n1)c1ccc(S(=O)(=O)O)cc41)-c1ccc(S(=O)(=O)O)cc1-3)c1ccc(S(=O)(=O)O)cc21.[Zn+2]
Regression response (Mus musculus [9]): 12%
Necrosis response (Mus musculus [10]): 50%
LD90 [6]: 14 J cm**-2
LD90 [7]: >30 J cm**-2
Necrosis response (Mus musculus [11]): 12%
Regression response (Mus musculus [12]): 38%
Edema (Mus musculus [13]): Medium edema
Necrosis response (Mus musculus [4]): 91%
Edema (Mus musculus [14]): Medium edema
Regression response (Mus musculus [15]): 91%

CC(C)(C)c1ccc2cc3c(cc2c1)-c1nc-3nc2[n-]c(nc3nc(nc4[n-]c(n1)c1cc(S(=O)(=O)O)ccc41)-c1cc(S(=O)(=O)O)ccc1-3)c1cc(S(=O)(=O)O)ccc21.[Zn+2]
Regression response (Mus musculus [9]): 60%
Necrosis response (Mus musculus [10]): 87%
LD90 [6]: 2.5 J cm**-2
LD90 [7]: 21 J cm**-2
Necrosis response (Mus musculus [16]): 71%
Regression response (Mus musculus [17]): 43%
Necrosis response (Mus musculus [11]): 60%
Edema (Mus musculus [18]): Medium edema
Regression response (Mus musculus [12]): 87%
Regression response (Mus musculus [19]): 86%
Necrosis response (Mus musculus [4]): 100%
Edema (Mus musculus [20]): Medium edema

CC(C)(C)c1ccc2c(c1)-c1nc-2nc2[n-]c(nc3nc(nc4[n-]c(n1)c1cc(S(=O)(=O)O)ccc41)-c1cc(S(=O)(=O)O)ccc1-3)c1cc(S(=O)(=O)O)ccc21.[Zn+2]
Regression response (Mus musculus [9]): 33%
Necrosis response (Mus musculus [10]): 37%
LD90 [6]: 2.5 J cm**-2
LD90 [7]: >30 J cm**-2
Necrosis response (Mus musculus [16]): 12%
Regression response (Mus musculus [17]): 0%
Edema (Mus musculus [21]): Medium edema
Necrosis response (Mus musculus [11]): 50%
Edema (Mus musculus [22]): Medium edema
Regression response (Mus musculus [12]): 37%
Regression response (Mus musculus [19]): 90%
Necrosis response (Mus musculus [4]): 100%
